Assay results: ChEMBL document CHEMBL5338733, “Heterobifunctional Ligase Recruiters Enable pan-Degradation of Inhibitor of Apoptosis Proteins” (J Med Chem, 2023)
Values belong to the molecule of their own block, whether it stands above or below them. The source made the active and inactive calls. No cut-off for these calls is given here.

Experiments:
RPMI-8226 = assay: Cytotoxicity against human RPMI-8226 cells assessed as reduction in cell viability measured after 96 hrs in presence of TNF-alpha by CellTiter-Glo luminescent assay; assay type: functional, cell-based; details: RPMI-8226, 96 h
In short: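 Cells kept in RPMI-1640 with 10% FBS, 1% penicillin/streptomycin and 1% L-glutamine at 37 °C, 5% CO2. Seeded with compounds and incubated 96 h at 37 °C with TNF-α at 1 ng/mL. Viability read by CellTiter-Glo luminescence and normalized to DMSO-treated control. Mean ± SD of biological triplicates.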

[1] = molecular target: T1, von Hippel-Lindau disease tumor suppressor/Baculoviral IAP repeat-containing protein 2 (Homo sapiens) (UniProt Q13490+P40337); assay: PROTAC activity at VHL/IAP in human HG-3 cells harboring wild type VHL assessed as induction of cIAP1 degradation at 1 uM incubated for 16 hrs by western blot analysis; assay type: cell-based
In short: (§1)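 HG3 cells expressing Cas9 (lentiviral, blasticidin-selected) transduced with sgRNA against VHL or control luciferase (≥95% tomato-positive by FACS at 48 h); treated 1 μM for 16 h; lysed, SDS-PAGE, PVDF immunoblot with ECL detection, bands quantified by densitometry.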

[2] = molecular target: T2, von Hippel-Lindau disease tumor suppressor/E3 ubiquitin-protein ligase XIAP (Homo sapiens) (UniProt P98170+P40337); assay: PROTAC activity at VHL/IAP in human HG-3 cells harboring wild type VHL assessed as induction of XIAP degradation at 1 uM incubated for 16 hrs by western blot analysis; assay type: cell-based; in short: as §1
[3] = molecular target: Baculoviral IAP repeat-containing protein 2 (Homo sapiens) (UniProt Q13490); assay: Induction of cIAP1 degradation in human VHL knock-out HG-3 cells at 1 uM incubated for 16 hrs by western blot analysis; assay type: cell-based; in short: as §1
[4] = molecular target: T3, von Hippel-Lindau disease tumor suppressor/IAP (Homo sapiens) (UniProt P98170+Q13489+Q13490+P40337); assay: PROTAC activity at VHL/IAP in human MM1.S cells assessed as induction of VHL30 degradation at 1 uM incubated for 16 hrs by western blot analysis; assay type: cell-based
In short: (§2)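 MM.1S cells treated 16 h at the stated concentration. Lysed, run on SDS-PAGE and transferred to PVDF. Probed with primary antibodies overnight at 4 °C, then HRP secondaries, with ECL detection. Band densitometry normalized to loading control and to DMSO-treated cells. Averages of at least three independent experiments.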

[5] = molecular target: T4, Protein cereblon/E3 ubiquitin-protein ligase XIAP (Homo sapiens) (UniProt P98170+Q96SW2); assay: PROTAC activity at CRBN/IAP in human MM1.S cells assessed as induction of XIAP degradation by measuring remaining protein level at 0.1 uM incubated for 16 hrs by western blot analysis; assay type: cell-based; in short: as §2
[6] = molecular target: Protein cereblon/Baculoviral IAP repeat-containing protein 2 (Homo sapiens) (UniProt Q13490+Q96SW2); assay: PROTAC activity at CRBN/IAP in human MM1.S cells assessed as induction of cIAP1 degradation by measuring remaining protein level at 0.1 uM incubated for 16 hrs by western blot analysis; assay type: cell-based; in short: as §2
[7] = molecular target: Protein cereblon/Baculoviral IAP repeat-containing protein 3 (Homo sapiens) (UniProt Q13489+Q96SW2); assay: PROTAC activity at CRBN/IAP in human MM1.S cells assessed as induction of cIAP2 degradation by measuring remaining protein level at 0.1 uM incubated for 16 hrs by western blot analysis; assay type: cell-based; in short: as §2
[8] = molecular target: Protein cereblon-IAP (Homo sapiens) (UniProt P98170+Q13489+Q13490+Q96SW2); assay: PROTAC activity at CRBN/IAP in human MM1.S cells assessed as induction of CRBN degradation by measuring remaining protein level at 0.1 uM incubated for 16 hrs by western blot analysis; assay type: cell-based; in short: as §2
[9] = molecular target: T3, von Hippel-Lindau disease tumor suppressor/IAP (Homo sapiens); assay: PROTAC activity at VHL/IAP in human MM1.S cells assessed as induction of VHL30 degradation by measuring remaining protein level at 0.1 uM incubated for 16 hrs by western blot analysis; assay type: cell-based; in short: as §2
[10] = molecular target: T1, von Hippel-Lindau disease tumor suppressor/Baculoviral IAP repeat-containing protein 2 (Homo sapiens); assay: PROTAC activity at VHL/IAP in human MM1.S cells assessed as induction of cIAP1 degradation at 0.1 to 1 uM incubated for 16 hrs by western blot analysis; assay type: cell-based; details: dose 0.1-1 µM
In short: (§3)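 MM.1S cells (RPMI-1640, 10% FBS, 1% pen/strep, 1% L-glutamine, 37 °C, 5% CO2) exposed to compound or DMSO for 16 h. Lysed in IP lysis buffer, SDS-PAGE, PVDF transfer, primary antibody overnight at 4 °C, HRP secondary, ECL detection. Bands quantified densitometrically, normalized to loading control and DMSO, reported as remaining protein; at least three independent experiments.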

[11] = molecular target: T5, von Hippel-Lindau disease tumor suppressor/Baculoviral IAP repeat-containing protein 3 (Homo sapiens) (UniProt Q13489+P40337); assay: PROTAC activity at VHL/IAP in human MM1.S cells assessed as induction of cIAP2 degradation at 0.1 to 1 uM incubated for 16 hrs by western blot analysis; assay type: cell-based; details: dose 0.1-1 µM; in short: as §3
[12] = molecular target: T2, von Hippel-Lindau disease tumor suppressor/E3 ubiquitin-protein ligase XIAP (Homo sapiens); assay: PROTAC activity at VHL/IAP in human MM1.S cells assessed as induction of XIAP degradation at 0.1 to 1 uM incubated for 16 hrs by western blot analysis; assay type: cell-based; details: dose 0.1-1 µM; in short: as §2
[13] = molecular target: T4, Protein cereblon/E3 ubiquitin-protein ligase XIAP (Homo sapiens); assay: PROTAC activity at CRBN/IAP in human MM1.S cells assessed as induction of XIAP degradation at 1 uM incubated for 16 hrs by western blot analysis; assay type: cell-based; in short: as §2
[14] = molecular target: Protein cereblon/Zinc finger protein Aiolos (Homo sapiens) (UniProt Q96SW2+Q9UKT9); assay: PROTAC activity at CRBN/IKZF3 in human MM1.S cells assessed as induction of IKZF3 degradation at 1 uM incubated for 16 hrs by western blot analysis; assay type: cell-based; in short: as §2
[15] = molecular target: T2, von Hippel-Lindau disease tumor suppressor/E3 ubiquitin-protein ligase XIAP (Homo sapiens); assay: PROTAC activity at VHL/IAP in human MM1.S cells assessed as induction of XIAP degradation at 1 uM incubated for 16 hrs by western blot analysis; assay type: cell-based; in short: as §3
[16] = molecular target: T5, von Hippel-Lindau disease tumor suppressor/Baculoviral IAP repeat-containing protein 3 (Homo sapiens); assay: PROTAC activity at VHL/IAP in human MM1.S cells assessed as induction of cIAP2 degradation at 1 uM incubated for 16 hrs by western blot analysis; assay type: cell-based; in short: as §3
[17] = molecular target: T1, von Hippel-Lindau disease tumor suppressor/Baculoviral IAP repeat-containing protein 2 (Homo sapiens); assay: PROTAC activity at VHL/IAP in human MM1.S cells assessed as induction of cIAP1 degradation at 1 uM incubated for 16 hrs by western blot analysis; assay type: cell-based; in short: as §3
[18] = molecular target: T2, von Hippel-Lindau disease tumor suppressor/E3 ubiquitin-protein ligase XIAP (Homo sapiens); assay: PROTAC activity at VHL/IAP in human MM1.S cells assessed as induction of XIAP degradation at 10 nM incubated for 16 hrs by western blot analysis; assay type: cell-based; in short: as §3
[19] = molecular target: T5, von Hippel-Lindau disease tumor suppressor/Baculoviral IAP repeat-containing protein 3 (Homo sapiens); assay: PROTAC activity at VHL/IAP in human MM1.S cells assessed as induction of cIAP2 degradation at 10 nM incubated for 16 hrs by western blot analysis; assay type: cell-based; in short: as §3
[20] = molecular target: T1, von Hippel-Lindau disease tumor suppressor/Baculoviral IAP repeat-containing protein 2 (Homo sapiens); assay: PROTAC activity at VHL/IAP in human MM1.S cells assessed as induction of cIAP1 degradation at 10 nM incubated for 16 hrs by western blot analysis; assay type: cell-based; in short: as §3
[21] = molecular target: von Hippel-Lindau disease tumor suppressor (Homo sapiens) (UniProt P40337); assay: Induction of VHL30 degradation in human MM1.S cells assessed as remaining protein level at 0.1 uM incubated for 16 hrs by western blot analysis; assay type: cell-based; in short: as §2
[22] = molecular target: Baculoviral IAP repeat-containing protein 2 (Homo sapiens) (UniProt Q13490); assay: Induction of cIAP1 degradation in human MM1.S cells assessed as remaining protein level at 0.1 uM incubated for 16 hrs by western blot analysis; assay type: cell-based
In short: (§4)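 Lysed, run on SDS-PAGE and transferred to PVDF. Probed with primary antibodies overnight at 4 °C, then HRP secondaries, with ECL detection. Band densitometry normalized to loading control and to DMSO-treated cells. Averages of at least three independent experiments.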

[23] = molecular target: Baculoviral IAP repeat-containing protein 3 (Homo sapiens) (UniProt Q13489); assay: Induction of cIAP2 degradation in human MM1.S cells assessed as remaining protein level at 0.1 uM incubated for 16 hrs by western blot analysis; assay type: cell-based; in short: as §4
[24] = molecular target: Baculoviral IAP repeat-containing protein 2 (Homo sapiens) (UniProt Q13490); assay: Induction of cIAP1 degradation in human MM1.S cells at 1 uM incubated for 16 hrs by western blot analysis; assay type: cell-based; in short: as §2

Chain of Baculoviral IAP repeat-containing protein 2 (Homo sapiens) (Q13490 whole entry): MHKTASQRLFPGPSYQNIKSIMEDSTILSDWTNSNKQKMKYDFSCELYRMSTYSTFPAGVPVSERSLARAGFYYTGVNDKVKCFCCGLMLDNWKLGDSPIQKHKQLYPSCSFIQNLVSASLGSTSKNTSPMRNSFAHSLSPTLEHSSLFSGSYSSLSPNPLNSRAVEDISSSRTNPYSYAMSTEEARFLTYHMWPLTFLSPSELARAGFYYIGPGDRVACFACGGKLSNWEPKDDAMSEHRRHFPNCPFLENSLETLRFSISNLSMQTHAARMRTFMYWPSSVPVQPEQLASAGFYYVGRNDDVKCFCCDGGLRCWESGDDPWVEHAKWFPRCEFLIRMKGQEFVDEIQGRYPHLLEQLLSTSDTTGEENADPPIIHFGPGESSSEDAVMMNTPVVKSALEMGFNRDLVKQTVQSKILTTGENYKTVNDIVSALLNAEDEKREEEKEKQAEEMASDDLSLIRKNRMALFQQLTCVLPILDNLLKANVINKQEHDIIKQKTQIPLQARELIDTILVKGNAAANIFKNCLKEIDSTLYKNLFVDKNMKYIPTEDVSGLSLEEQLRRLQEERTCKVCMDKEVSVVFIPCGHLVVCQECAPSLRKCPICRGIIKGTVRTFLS
T2 sequence (P40337 whole entry, looked up): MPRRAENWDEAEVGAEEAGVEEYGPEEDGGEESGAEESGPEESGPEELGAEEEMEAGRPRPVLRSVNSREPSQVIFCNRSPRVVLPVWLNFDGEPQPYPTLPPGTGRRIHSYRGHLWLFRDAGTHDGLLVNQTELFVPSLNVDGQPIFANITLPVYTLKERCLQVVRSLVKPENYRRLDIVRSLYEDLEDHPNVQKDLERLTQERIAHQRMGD
T2 sequence (P98170 whole entry, looked up): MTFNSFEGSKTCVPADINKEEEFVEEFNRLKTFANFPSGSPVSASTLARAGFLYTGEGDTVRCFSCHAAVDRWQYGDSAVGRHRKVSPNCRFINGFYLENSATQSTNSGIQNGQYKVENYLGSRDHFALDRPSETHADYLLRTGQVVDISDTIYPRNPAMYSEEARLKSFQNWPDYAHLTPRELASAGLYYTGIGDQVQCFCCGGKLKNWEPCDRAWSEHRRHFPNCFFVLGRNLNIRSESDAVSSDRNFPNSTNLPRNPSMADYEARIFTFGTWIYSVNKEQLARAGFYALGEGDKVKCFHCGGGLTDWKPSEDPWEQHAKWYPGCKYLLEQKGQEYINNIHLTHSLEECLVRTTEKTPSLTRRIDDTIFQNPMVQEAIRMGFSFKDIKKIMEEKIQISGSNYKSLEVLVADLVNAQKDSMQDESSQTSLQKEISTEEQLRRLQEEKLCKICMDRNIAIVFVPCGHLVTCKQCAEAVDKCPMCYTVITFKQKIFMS
T5 sequence (P40337 whole entry, looked up): as the sequence (P40337 whole entry, looked up) above
T5 sequence (Q13489 whole entry, looked up): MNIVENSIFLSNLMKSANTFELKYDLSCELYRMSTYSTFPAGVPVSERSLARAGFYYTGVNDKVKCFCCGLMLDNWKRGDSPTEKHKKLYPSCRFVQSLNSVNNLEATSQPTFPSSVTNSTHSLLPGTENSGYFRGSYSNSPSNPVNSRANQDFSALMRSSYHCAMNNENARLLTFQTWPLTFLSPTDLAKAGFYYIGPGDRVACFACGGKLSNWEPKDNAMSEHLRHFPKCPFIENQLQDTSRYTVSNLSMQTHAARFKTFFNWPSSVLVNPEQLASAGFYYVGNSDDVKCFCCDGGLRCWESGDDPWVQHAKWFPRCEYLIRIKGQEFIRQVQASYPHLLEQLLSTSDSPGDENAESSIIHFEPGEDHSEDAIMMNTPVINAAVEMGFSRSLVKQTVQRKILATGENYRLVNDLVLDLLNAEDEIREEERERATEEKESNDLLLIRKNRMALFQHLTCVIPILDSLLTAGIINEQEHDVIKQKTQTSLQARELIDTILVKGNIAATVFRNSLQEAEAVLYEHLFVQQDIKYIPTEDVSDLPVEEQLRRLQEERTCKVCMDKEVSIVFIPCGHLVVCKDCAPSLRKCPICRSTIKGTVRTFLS
T1 sequence (P40337 whole entry, looked up): as the sequence (P40337 whole entry, looked up) above
T1 sequence (Q13490 whole entry, looked up): as the sequence (Q13490 whole entry) above
Chain of Protein cereblon/Zinc finger protein Aiolos (Homo sapiens) (Q96SW2 whole entry, looked up): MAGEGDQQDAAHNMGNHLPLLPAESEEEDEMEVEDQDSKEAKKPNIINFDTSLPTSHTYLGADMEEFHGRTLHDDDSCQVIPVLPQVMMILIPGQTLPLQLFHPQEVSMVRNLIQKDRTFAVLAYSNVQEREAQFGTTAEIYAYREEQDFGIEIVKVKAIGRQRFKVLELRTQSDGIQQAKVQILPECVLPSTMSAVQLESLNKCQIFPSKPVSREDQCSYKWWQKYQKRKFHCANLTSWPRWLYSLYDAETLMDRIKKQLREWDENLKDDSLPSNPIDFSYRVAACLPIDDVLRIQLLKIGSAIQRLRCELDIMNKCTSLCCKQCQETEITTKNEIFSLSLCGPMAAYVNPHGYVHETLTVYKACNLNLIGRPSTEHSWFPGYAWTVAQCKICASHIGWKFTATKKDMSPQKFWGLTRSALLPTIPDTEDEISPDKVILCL
Chain of Protein cereblon/Zinc finger protein Aiolos (Homo sapiens) (Q9UKT9 whole entry, looked up): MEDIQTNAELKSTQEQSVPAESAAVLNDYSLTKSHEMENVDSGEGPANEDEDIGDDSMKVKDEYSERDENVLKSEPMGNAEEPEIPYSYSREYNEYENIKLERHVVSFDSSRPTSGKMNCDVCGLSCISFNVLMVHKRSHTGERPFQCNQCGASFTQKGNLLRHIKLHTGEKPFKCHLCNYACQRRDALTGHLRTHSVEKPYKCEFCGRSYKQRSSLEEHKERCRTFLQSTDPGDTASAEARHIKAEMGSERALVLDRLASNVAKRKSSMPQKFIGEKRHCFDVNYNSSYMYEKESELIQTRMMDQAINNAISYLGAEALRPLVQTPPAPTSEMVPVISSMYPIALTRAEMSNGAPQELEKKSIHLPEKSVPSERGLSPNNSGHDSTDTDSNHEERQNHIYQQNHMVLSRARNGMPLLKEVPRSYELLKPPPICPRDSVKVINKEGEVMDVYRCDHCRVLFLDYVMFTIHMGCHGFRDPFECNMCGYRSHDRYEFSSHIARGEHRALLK
T3 sequence (P40337 whole entry, looked up): as the sequence (P40337 whole entry, looked up) above
T3 sequence (P98170 whole entry, looked up): as the sequence (P98170 whole entry, looked up) above
T3 sequence (Q13489 whole entry, looked up): as the sequence (Q13489 whole entry, looked up) above
T3 sequence (Q13490 whole entry, looked up): as the sequence (Q13490 whole entry) above
T4 sequence (P98170 whole entry, looked up): as the sequence (P98170 whole entry, looked up) above
T4 sequence (Q96SW2 whole entry, looked up): as the sequence (Q96SW2 whole entry, looked up) above
Chain of Protein cereblon/Baculoviral IAP repeat-containing protein 3 (Homo sapiens) (Q13489 whole entry, looked up): as the sequence (Q13489 whole entry, looked up) above
Chain of Protein cereblon/Baculoviral IAP repeat-containing protein 3 (Homo sapiens) (Q96SW2 whole entry, looked up): as the sequence (Q96SW2 whole entry, looked up) above
Chain of Baculoviral IAP repeat-containing protein 3 (Homo sapiens) (Q13489 whole entry): as the sequence (Q13489 whole entry, looked up) above
Chain of Protein cereblon/Baculoviral IAP repeat-containing protein 2 (Homo sapiens) (Q13490 whole entry, looked up): as the sequence (Q13490 whole entry) above
Chain of Protein cereblon/Baculoviral IAP repeat-containing protein 2 (Homo sapiens) (Q96SW2 whole entry, looked up): as the sequence (Q96SW2 whole entry, looked up) above
Chain of von Hippel-Lindau disease tumor suppressor (Homo sapiens) (P40337 whole entry, looked up): as the sequence (P40337 whole entry, looked up) above
Chain of Protein cereblon-IAP (Homo sapiens) (P98170 whole entry, looked up): as the sequence (P98170 whole entry, looked up) above
Chain of Protein cereblon-IAP (Homo sapiens) (Q13489 whole entry, looked up): as the sequence (Q13489 whole entry, looked up) above
Chain of Protein cereblon-IAP (Homo sapiens) (Q13490 whole entry, looked up): as the sequence (Q13490 whole entry) above
Chain of Protein cereblon-IAP (Homo sapiens) (Q96SW2 whole entry, looked up): as the sequence (Q96SW2 whole entry, looked up) above

SMILES: CN[C@@H](C)C(=O)N[C@H](C(=O)N1C[C@@H](Oc2cccc(OCCCCC(=O)N[C@H](C(=O)N3C[C@@H](O)C[C@H]3C(=O)NCc3ccc(-c4scnc4C)cc3)C(C)(C)C)c2)C[C@H]1C(=O)N[C@@H]1CCCc2ccccc21)C1CCCCC1
- IC50 (RPMI-8226): > 5 µM

SMILES: CN[C@@H](C)C(=O)N[C@H](C(=O)N1CC(Oc2cccc(OCCCCCCOCCCCCCOCC(=O)N[C@H](C(=O)N3C[C@H](O)C[C@H]3C(=O)NCc3ccc(-c4scnc4C)cc3)C(C)(C)C)c2)C[C@H]1C(=O)N[C@@H]1CCCc2ccccc21)C1CCCCC1 (single isomer, unassigned)
- Activity [1]: Active
- Activity [2]: Active
- Activity [3]: Active

SMILES: CN[C@@H](C)C(=O)N[C@H](C(=O)N1C[C@@H](Oc2cccc(OCCCCCCCC(=O)N[C@H](C(=O)N3C[C@H](O)C[C@H]3C(=O)NCc3ccc(-c4scnc4C)cc3)C(C)(C)C)c2)C[C@H]1C(=O)N[C@@H]1CCCc2ccccc21)C1CCCCC1
- Activity [1]: Active
- Activity [2]: Active
- Activity [3]: Active

SMILES: CN[C@@H](C)C(=O)N[C@H](C(=O)N1C[C@@H](Oc2cccc(OCCCCOCCCC(=O)N[C@H](C(=O)N3C[C@H](O)C[C@H]3C(=O)NCc3ccc(-c4scnc4C)cc3)C(C)(C)C)c2)C[C@H]1C(=O)N[C@@H]1CCCc2ccccc21)C1CCCCC1
- Activity [4]: Active

SMILES: CN[C@@H](C)C(=O)N[C@H](C(=O)N1C[C@@H](Oc2cccc(OCCCCC(=O)N[C@H](C(=O)N3C[C@H](O)C[C@H]3C(=O)NCc3ccc(-c4scnc4C)cc3)C(C)(C)C)c2)C[C@H]1C(=O)N[C@@H]1CCCc2ccccc21)C1CCCCC1
- Activity [9]: 38%
- Activity [10]: Active
- Activity [11]: Active
- Activity [12]: Active

SMILES: CN[C@@H](C)C(=O)N[C@H](C(=O)N1C[C@@H](Oc2cccc(OCCOCCOCC(=O)N[C@H](C(=O)N3C[C@H](O)C[C@H]3C(=O)NCc3ccc(-c4scnc4C)cc3)C(C)(C)C)c2)C[C@H]1C(=O)N[C@@H]1CCCc2ccccc21)C1CCCCC1
- Activity [1]: Active
- Activity [2]: Active
- Activity [3]: Active

SMILES: CN[C@@H](C)C(=O)N[C@H](C(=O)N1C[C@@H](Oc2cccc(OCCCCCCOCCCCCCOCCCCCCOc3cc(-c4scnc4C)ccc3CNC(=O)[C@@H]3C[C@@H](O)CN3C(=O)[C@H](C(C)C)N3Cc4ccccc4C3=O)c2)C[C@H]1C(=O)N[C@@H]1CCCc2ccccc21)C1CCCCC1
- Activity [15]: Active
- Activity [16]: Active
- Activity [17]: Active
- Activity [18]: inactive
- Activity [19]: inactive
- Activity [20]: inactive

SMILES: CN[C@@H](C)C(=O)N[C@H](C(=O)N1C[C@@H](Oc2ccccc2)C[C@H]1C(=O)N[C@@H]1CCCc2ccccc21)C1CCCCC1
- Activity [21]: 72%
- Activity [22]: 7%
- Activity [23]: 47%
- Activity [24]: Active

Second part, the molecule after the results:

- Activity [5]: 4%
- Activity [6]: 5%
- Activity [7]: 14%
- Activity [8]: 90%
SMILES: CN[C@@H](C)C(=O)N[C@H](C(=O)N1C[C@@H](Oc2cccc(OCCCCCCCCNc3cccc4c3C(=O)N(C3CCC(=O)NC3=O)C4=O)c2)C[C@H]1C(=O)N[C@@H]1CCCc2ccccc21)C1CCCCC1 (some centres not stated)

- Activity [13]: inactive
SMILES: CN[C@@H](C)C(=O)N[C@H](C(=O)N1C[C@@H](Oc2cccc(OCCOCCCCCCOCCCCCCNc3cccc4c3C(=O)N(C3CCC(=O)N(C)C3=O)C4=O)c2)C[C@H]1C(=O)N[C@@H]1CCCc2ccccc21)C1CCCCC1 (some centres not stated)

- Activity [14]: Active
SMILES: CN[C@@H](C)C(=O)N[C@H](C(=O)N1C[C@@H](Oc2cccc(OCCCCOCCCCNc3cccc4c3C(=O)N(C3CCC(=O)NC3=O)C4=O)c2)C[C@H]1C(=O)N[C@@H]1CCCc2ccccc21)C1CCCCC1 (some centres not stated)

- Activity [14]: Active
SMILES: CN[C@@H](C)C(=O)N[C@H](C(=O)N1C[C@@H](Oc2cccc(OCCCCCOCCCCCOCCCCCCNc3cccc4c3C(=O)N(C3CCC(=O)NC3=O)C4=O)c2)C[C@H]1C(=O)N[C@@H]1CCCc2ccccc21)C1CCCCC1 (some centres not stated)
